# Measured values published in ChEMBL document CHEMBL4819017 (Eur J Med Chem, 2021).
# What was measured:
# [1] = Inhibition of PI3K/mTOR in human U2OS cells assessed as inhibition of AKT1 phosphorylation at Ser473 residue by C-ELISA; type: cell-based
# Method in brief: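 U2OS osteosarcoma cells grown in 0.1% FBS and serum-stimulated. Endogenous phospho-AKT1 Ser473 quantified by cell-based ELISA with chemiluminescent substrate. Signal plotted against inhibitor concentration and fitted to a sigmoid dose-response curve.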
# [2] = target: Phosphatidylinositol 4,5-bisphosphate 3-kinase catalytic subunit gamma isoform (Homo sapiens, UniProt P48736); experiment: Inhibition of human p110gamma using PIP2 as substrate in presence of ATP measured by HTRF assay
# Phosphatidylinositol 4,5-bisphosphate 3-kinase catalytic subunit gamma isoform, sequence (P48736 whole entry, canonical isoform): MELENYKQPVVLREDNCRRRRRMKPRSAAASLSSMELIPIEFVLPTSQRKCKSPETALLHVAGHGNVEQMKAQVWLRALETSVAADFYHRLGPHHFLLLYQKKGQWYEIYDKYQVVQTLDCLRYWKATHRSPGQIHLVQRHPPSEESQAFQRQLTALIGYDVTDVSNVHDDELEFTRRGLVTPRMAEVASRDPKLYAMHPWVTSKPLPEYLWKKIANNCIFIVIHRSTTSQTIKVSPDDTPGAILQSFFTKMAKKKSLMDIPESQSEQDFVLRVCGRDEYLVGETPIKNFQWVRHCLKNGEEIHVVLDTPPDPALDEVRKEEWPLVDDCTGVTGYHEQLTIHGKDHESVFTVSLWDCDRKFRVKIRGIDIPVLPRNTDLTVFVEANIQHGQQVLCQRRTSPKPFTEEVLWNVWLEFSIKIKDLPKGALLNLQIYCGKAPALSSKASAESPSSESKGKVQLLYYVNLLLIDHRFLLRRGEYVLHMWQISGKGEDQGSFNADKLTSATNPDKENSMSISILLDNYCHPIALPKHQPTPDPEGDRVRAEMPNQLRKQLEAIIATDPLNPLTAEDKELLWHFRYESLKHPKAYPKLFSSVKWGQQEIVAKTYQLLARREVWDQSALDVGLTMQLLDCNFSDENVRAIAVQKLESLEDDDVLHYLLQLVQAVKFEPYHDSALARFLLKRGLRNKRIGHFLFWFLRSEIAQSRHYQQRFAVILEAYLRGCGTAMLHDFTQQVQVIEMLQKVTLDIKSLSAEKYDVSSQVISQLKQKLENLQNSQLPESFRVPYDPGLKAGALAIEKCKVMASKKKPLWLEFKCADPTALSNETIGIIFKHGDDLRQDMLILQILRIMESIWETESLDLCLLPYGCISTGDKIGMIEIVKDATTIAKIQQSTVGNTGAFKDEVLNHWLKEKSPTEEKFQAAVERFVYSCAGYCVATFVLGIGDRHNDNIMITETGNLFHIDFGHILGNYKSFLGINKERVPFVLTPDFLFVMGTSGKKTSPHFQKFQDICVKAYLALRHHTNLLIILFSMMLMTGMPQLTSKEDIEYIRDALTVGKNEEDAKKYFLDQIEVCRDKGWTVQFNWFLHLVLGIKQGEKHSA
# Method in brief: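 HTRF PI3-kinase assay with PIP2 at 10 µM. Enzyme and ATP levels (ATP at 50× KM): p110α/p85α 100 pM with 200 µM ATP; p110δ/p85α 100 pM with 200 µM ATP; p110β/p85α 500 pM with 250 µM ATP; p110γ 4 nM with 100 µM ATP. Activity normalized to no-compound control, variable-slope sigmoidal fit. Two independent experiments in duplicate.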
# [3] = Inhibition of PI3K/mTOR in human MCF7 cells assessed as reduction of AKT phosphorylation at Ser473 residue measured after 3 hrs by western blot assay; type: cell-based; details: MCF7, 3 h
# Method in brief: (§1)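 MCF7 cells treated for 3 h across a dose range, washed and lysed with phosphatase and protease inhibitors. Lysates run on 10% SDS-PAGE and blotted, antibodies incubated overnight at 4 °C.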
# [4] = Inhibition of PI3K/mTOR in human MCF7 cells assessed as reduction of AKT phosphorylation at Thr308 residue measured after 3 hrs by western blot assay; type: cell-based; details: MCF7, 3 h; method in brief: as §1
# [5] = Inhibition of PI3K/mTOR in human MCF7 cells assessed as reduction of P70S6K phosphorylation at Thr389 residue measured after 3 hrs by western blot assay; type: cell-based; details: MCF7, 3 h; method in brief: as §1
# [6] = Inhibition of PI3K/mTOR in human MCF7 cells assessed as reduction of S6 phosphorylation at Ser235/236 residue measured after 3 hrs by western blot assay; type: cell-based; details: MCF7, 3 h; method in brief: as §1
# HT-29 = experiment: Growth inhibition of human HT-29 cells harboring mutated p110alpha measured after 72 hrs by Cell titre Glo-luminiscence cell viability assay; type: functional
# Method in brief: (§2)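 Cells harvested just before confluency and seeded at 4,000 cells/well, then left 24 h before dosing. Serial dilutions from 10 mM DMSO stocks, final DMSO ≤0.5%, each concentration in duplicate.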
# NCI-H1975 = experiment: Growth inhibition of human NCI-H1975 cells harboring mutated p110alpha measured after 72 hrs by Cell titre Glo-luminiscence cell viability assay; type: functional; method in brief: as §2
# PC-3 = experiment: Growth inhibition of human PC-3 cells harboring PTEN inactivation measured after 72 hrs by Cell titre Glo-luminiscence cell viability assay; type: functional; method in brief: as §2
# DU-145 = experiment: Growth inhibition of human DU-145 cells harboring wild type p110alpha and PTEN measured after 72 hrs by Cell titre Glo-luminiscence cell viability assay; type: functional; method in brief: as §2
# A549 = experiment: Growth inhibition of human A549 cells harboring wild type p110alpha and PTEN measured after 72 hrs by Cell titre Glo-luminiscence cell viability assay; type: functional; method in brief: as §2
compound,measurement,setting,value
COc1ncc(-c2ccc3nccc(-c4ccnnc4)c3c2)cc1NS(=O)(=O)c1ccc(F)cc1F [OMIPALISIB],EC50,[1],0.6 nM
same,Ki,[2],0.51 nM
same,EC50,[3],0.65 nM
same,EC50,[4],0.21 nM
same,EC50,[5],0.68 nM
same,EC50,[6],0.87 nM
same,GI50,HT-29,19.9 nM
same,GI50,NCI-H1975,14.4 nM
same,GI50,PC-3,197 nM
same,GI50,DU-145,16.3 nM
same,GI50,A549,26.6 nM
